# In the array DNA melting data of Ke et al. (doi:10.1101/2024.01.08.574731):
# Columns and labels:
# [1] = melting temperature; fluorescence melt of hairpins on a sequencing array, two-state fit, raised by 9.35 °C to match UV melts; conditions: sodium 0.088 M
# Procedure, shortened: (§1)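 Bootstrapped two-state fits yielded melting temperature and folding enthalpy for library hairpins. Cy3 fluorescence, with annealed Cy3 and quencher oligos, was imaged on a sequenced MiSeq flow cell in 50 mM Na-HEPES pH 8.0, 25 mM NaCl in 2.5 °C steps up to 60 °C, and normalised to pre-quench Cy3 and to control constructs. Four replicates were combined by inverse variance, and fitted temperatures were raised by 9.35 °C to match UV melts.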
# [2] = folding enthalpy; higher = less favourable; fluorescence melt of hairpins on a sequencing array, two-state fit; conditions: sodium 0.088 M
# Procedure, shortened: as §1
Sequence,Tm [1],folding enthalpy [2]
GTTCGCGGAAACGTGAGC (.((.((....)).)).),41.3 °C,-22.4 kcal/mol
GCCTTGCGAAAGCCTGGC (((..((....))..))),53.9 °C,-18.7 kcal/mol
GCATAGCGAAAGCTTGGC ((..(((....)))..)),41.9 °C,-18.6 kcal/mol
GATCACACACGTGATC ((((((....)))))),57.9 °C,-35.8 kcal/mol
GAAATCCGAAAGGACTTC (((.(((....))).))),37.6 °C,-29.8 kcal/mol
GGTACCGAAAGGTGCACC ((((((....)))..))),40.3 °C,-13.9 kcal/mol
GCCACCGAAAGGTTGGGC ((((((....)))..))),52.6 °C,-20.8 kcal/mol
CGGTCGGAAACGAACCG ((((((....))).))),51.6 °C,-33.3 kcal/mol
GATCTAAGCTTAGATC ((((((....)))))),47.5 °C,-53.5 kcal/mol
GCTGAGGGAAACCTCAGC (((((((....))))))),69.2 °C,-45.2 kcal/mol
GGTTTCGAAAGAAGAACC ((((((....)))..))),31.5 °C,-18.3 kcal/mol
GATCGTTCAAACGATC ((((((....)))))),55 °C,-42.7 kcal/mol
GTCAATACGAAAGTAGAC (((..(((....)))))),27.3 °C,-12 kcal/mol
GATCCGGTCACGGATC ((((((....)))))),69.3 °C,-34.7 kcal/mol
GAATGAGGAAACTTATTC ((((.((....)).)))),29.6 °C,-20.4 kcal/mol
GGGCCGCGAAAGCGCCCC (((.(((....))).))),68.8 °C,-12.4 kcal/mol
GTAGACGAAAGTCGCTAC ((((((....)))..))),40.5 °C,-10.8 kcal/mol
GCGAGACATCGC ((((....)))),55.1 °C,-8 kcal/mol
GCATGGCCGAAAGGCTGC (((..(((....)))))),53.3 °C,-13.2 kcal/mol
GGCTACGAAAGTAGGGCC ((((((....)))..))),47.1 °C,-15.7 kcal/mol
GATCCTCCGAGGATC ((((((...)))))),53.1 °C,-33.1 kcal/mol

Sequence,Tm [1],folding enthalpy [2]
GGTTTGAAAAAACC (((((....))))),46.3 °C,-25 kcal/mol
GCGCTTGGAAACAGGCGC ((((.((....)).)))),61.7 °C,-40.6 kcal/mol
GTACCCGAAAGGGACTAC ((((((....)))..))),45.8 °C,-14.3 kcal/mol
CGTCCCGGAAACGGACG (((.(((....)))))),53.2 °C,-27.7 kcal/mol
GTAGACGAAAGTCTTAC ((((((....))).))),38.6 °C,-14.6 kcal/mol
GCTGTCGAAAGACCAGC ((((((....))).))),51.3 °C,-20.8 kcal/mol
GCTGTCCCGAAAGGGAGC (((..(((....)))))),41.5 °C,-11 kcal/mol
GCTTCGCGAAAGCGGCGC ((..(((....)))..)),51.9 °C,-15.6 kcal/mol
GTAACGGGAAACTGTTAC (((((.(....).))))),46.3 °C,-30.4 kcal/mol
GCTATGGGAAACCATAGC (((((((....))))))),61.4 °C,-40.7 kcal/mol
GGGTCGCCGAAAGGCCCC (((..(((....)))))),46.4 °C,-11.1 kcal/mol
GGTGTCGGAAACGACATC (.(((((....))))).),54 °C,-26.8 kcal/mol
GTTTGGGGAAACTCAAAC (((((.(....).))))),43.9 °C,-31.7 kcal/mol
GGTTGGCGAAAGCCGACC (((.(((....))).))),69.3 °C,-29.3 kcal/mol
GGGAGTCGAAAGACCCC (((.(((....)))))),56.7 °C,-32.7 kcal/mol
GTACGGCGAAAGCCCTAC (((.(((....))).))),35.9 °C,-12.5 kcal/mol
GTCTTTGGAAACAAAGGC (.(((((....))))).),46.6 °C,-29.3 kcal/mol
GGCCGGGGAAACCCGACC ((.((((....)))).)),57.2 °C,-34.5 kcal/mol
GATCGTCTTACGATC ((((((...)))))),57.1 °C,-34.8 kcal/mol
GACGCAGGAAACCGCGTC (((((.(....).))))),56.9 °C,-37.3 kcal/mol
GATTGTGCGAAAGCAATC (((..(((....)))))),34 °C,-12.8 kcal/mol
